Activity calls are given as the source filed them. The rule behind the calls is not given here.
Tests used:
[1] = test system: Leucine-rich repeat serine/threonine-protein kinase 2 (Homo sapiens), Q5S007 [A2016T]; experiment: Inhibition of drug-resistant GFP-tagged LRRK2 A2016T mutant phosphorylation at Ser910 residue (unknown origin) transfected in HEK293 cells upto 3 uM incubated for 90 mins by immunoblot analysis; format: cell-based
Summary of the method: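 HEK293 cells stably expressing GFP-LRRK2 variants, grown in DMEM with 10% FBS, 2 mM glutamine and penicillin/streptomycin. Compound added from DMSO stock (final DMSO ≤1%) at increasing concentrations for 90 min, DMSO control. Cells were PBS-washed and lysed in Triton X-100 lysis buffer. Lysates were run on 8% SDS-PAGE and immunoblotted with rabbit monoclonals against pSer910, pSer935 and total LRRK2.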

[2] = target: Leucine-rich repeat serine/threonine-protein kinase 2 (Homo sapiens) (UniProt Q5S007); experiment: Inhibition of LRRK2 phosphorylation at Ser935 residue in EBV immortalized human derived lymphoblastoid cells at 0.01 to 3 uM incubated for 90 mins by immunoblot analysis; format: cell-based; conditions: Lymphoblastoid cell, dose 0.01-3 µM
[3] = target: Serine/threonine-protein kinase ICK (Homo sapiens) (UniProt Q9UPZ9); experiment: Inhibition of T7 bacteriophage fused human ICK at 10 uM by KINOMEscan analysis relative to control; values are per cent of control
[4] = target: Leukocyte tyrosine kinase receptor (Homo sapiens) (UniProt P29376); experiment: Inhibition of T7 bacteriophage fused human LTK at 10 uM by KINOMEscan analysis relative to control; values are per cent of control
[5] = test system: Hepatocyte growth factor receptor (Homo sapiens), P08581 [Y1235D]; experiment: Inhibition of T7 bacteriophage fused human MET Y1235D mutant at 10 uM by KINOMEscan analysis relative to control
[6] = target: Ribosomal protein S6 kinase alpha-1 (Homo sapiens) (UniProt Q15418); experiment: Inhibition of T7 bacteriophage fused human C-terminal RSK1 Kinase domain-2 at 10 uM by KINOMEscan analysis relative to control
[7] = target: RAF proto-oncogene serine/threonine-protein kinase (Homo sapiens) (UniProt P04049); experiment: Inhibition of T7 bacteriophage fused human RAF1 at 10 uM by KINOMEscan analysis relative to control
[8] = test system: Tyrosine-protein kinase ABL1 (Homo sapiens), P00519 [F317I]; experiment: Inhibition of T7 bacteriophage fused human phosphorylated ABL1 F317I mutant at 10 uM by KINOMEscan analysis relative to control
[9] = target: Protein kinase C theta type (Homo sapiens) (UniProt Q04759); experiment: Inhibition of T7 bacteriophage fused human PRKCQ at 10 uM by KINOMEscan analysis relative to control
[10] = target: Tyrosine-protein kinase Fes/Fps (Homo sapiens) (UniProt P07332); experiment: Inhibition of T7 bacteriophage fused human FES at 10 uM by KINOMEscan analysis relative to control; values are per cent of control
[11] = target: Ephrin type-B receptor 2 (Homo sapiens) (UniProt P29323); experiment: Inhibition of T7 bacteriophage fused human EPHB2 at 10 uM by KINOMEscan analysis relative to control
[12] = target: Mitogen-activated protein kinase kinase kinase 10 (Homo sapiens) (UniProt Q02779); experiment: Inhibition of T7 bacteriophage fused human MLK2 at 10 uM by KINOMEscan analysis relative to control
[13] = target: Mitogen-activated protein kinase kinase kinase kinase 2 (Homo sapiens) (UniProt Q12851); experiment: Inhibition of T7 bacteriophage fused human MAP4K2 at 10 uM by KINOMEscan analysis relative to control
[14] = target: Mitogen-activated protein kinase kinase kinase 3 (Homo sapiens) (UniProt Q99759); experiment: Inhibition of T7 bacteriophage fused human MAP3K3 at 10 uM by KINOMEscan analysis relative to control
[15] = target: Calcium/calmodulin-dependent protein kinase type 1G (Homo sapiens) (UniProt Q96NX5); experiment: Inhibition of T7 bacteriophage fused human CAMK1G at 10 uM by KINOMEscan analysis relative to control
[16] = target: Dual specificity mitogen-activated protein kinase kinase 1 (Homo sapiens) (UniProt Q02750); experiment: Inhibition of T7 bacteriophage fused human MEK1 at 10 uM by KINOMEscan analysis relative to control
[17] = target: Death-associated protein kinase 2 (Homo sapiens) (UniProt Q9UIK4); experiment: Inhibition of T7 bacteriophage fused human DAPK2 at 10 uM by KINOMEscan analysis relative to control; values are per cent of control
[18] = test system: Phosphatidylinositol 4,5-bisphosphate 3-kinase catalytic subunit alpha isoform (Homo sapiens), P42336 [H1047L]; experiment: Inhibition of T7 bacteriophage fused human PIK3CA H1047L mutant at 10 uM by KINOMEscan analysis relative to control
[19] = target: Mast/stem cell growth factor receptor Kit (Homo sapiens) (UniProt P10721); experiment: Inhibition of T7 bacteriophage fused human KIT at 10 uM by KINOMEscan analysis relative to control
[20] = target: Phosphatidylinositol 4-phosphate 5-kinase type-1 alpha (Homo sapiens) (UniProt Q99755); experiment: Inhibition of T7 bacteriophage fused human PIP5K1A at 10 uM by KINOMEscan analysis relative to control
[21] = target: Casein kinase I isoform epsilon (Homo sapiens) (UniProt P49674); experiment: Inhibition of T7 bacteriophage fused human CSNK1E at 10 uM by KINOMEscan analysis relative to control
[22] = test system: Receptor-type tyrosine-protein kinase FLT3 (Homo sapiens), P36888 [D835Y]; experiment: Inhibition of T7 bacteriophage fused human FLT3 D835Y mutant at 10 uM by KINOMEscan analysis relative to control
[23] = target: Vascular endothelial growth factor receptor 3 (Homo sapiens) (UniProt P35916); experiment: Inhibition of T7 bacteriophage fused human FLT4 at 10 uM by KINOMEscan analysis relative to control
[24] = target: Tyrosine-protein kinase receptor UFO (Homo sapiens) (UniProt P30530); experiment: Inhibition of T7 bacteriophage fused human AXL at 10 uM by KINOMEscan analysis relative to control
[25] = test system: Fibroblast growth factor receptor 3 (Homo sapiens), P22607 [G697C]; experiment: Inhibition of T7 bacteriophage fused human FGFR3 G697C mutant at 10 uM by KINOMEscan analysis relative to control
[26] = target: Serine/threonine-protein kinase 38-like (Homo sapiens) (UniProt Q9Y2H1); experiment: Inhibition of T7 bacteriophage fused human NDR2 at 10 uM by KINOMEscan analysis relative to control
[27] = test system: Tyrosine-protein kinase ABL1 (Homo sapiens), P00519 [H396P]; experiment: Inhibition of T7 bacteriophage fused human phosphorylated ABL1 H396P mutant at 10 uM by KINOMEscan analysis relative to control
[28] = target: Vascular endothelial growth factor receptor 1 (Homo sapiens) (UniProt P17948); experiment: Inhibition of T7 bacteriophage fused human FLT1 at 10 uM by KINOMEscan analysis relative to control
Sequence of Vascular endothelial growth factor receptor 1 (Homo sapiens) (P17948 whole entry, the tested form may be a part): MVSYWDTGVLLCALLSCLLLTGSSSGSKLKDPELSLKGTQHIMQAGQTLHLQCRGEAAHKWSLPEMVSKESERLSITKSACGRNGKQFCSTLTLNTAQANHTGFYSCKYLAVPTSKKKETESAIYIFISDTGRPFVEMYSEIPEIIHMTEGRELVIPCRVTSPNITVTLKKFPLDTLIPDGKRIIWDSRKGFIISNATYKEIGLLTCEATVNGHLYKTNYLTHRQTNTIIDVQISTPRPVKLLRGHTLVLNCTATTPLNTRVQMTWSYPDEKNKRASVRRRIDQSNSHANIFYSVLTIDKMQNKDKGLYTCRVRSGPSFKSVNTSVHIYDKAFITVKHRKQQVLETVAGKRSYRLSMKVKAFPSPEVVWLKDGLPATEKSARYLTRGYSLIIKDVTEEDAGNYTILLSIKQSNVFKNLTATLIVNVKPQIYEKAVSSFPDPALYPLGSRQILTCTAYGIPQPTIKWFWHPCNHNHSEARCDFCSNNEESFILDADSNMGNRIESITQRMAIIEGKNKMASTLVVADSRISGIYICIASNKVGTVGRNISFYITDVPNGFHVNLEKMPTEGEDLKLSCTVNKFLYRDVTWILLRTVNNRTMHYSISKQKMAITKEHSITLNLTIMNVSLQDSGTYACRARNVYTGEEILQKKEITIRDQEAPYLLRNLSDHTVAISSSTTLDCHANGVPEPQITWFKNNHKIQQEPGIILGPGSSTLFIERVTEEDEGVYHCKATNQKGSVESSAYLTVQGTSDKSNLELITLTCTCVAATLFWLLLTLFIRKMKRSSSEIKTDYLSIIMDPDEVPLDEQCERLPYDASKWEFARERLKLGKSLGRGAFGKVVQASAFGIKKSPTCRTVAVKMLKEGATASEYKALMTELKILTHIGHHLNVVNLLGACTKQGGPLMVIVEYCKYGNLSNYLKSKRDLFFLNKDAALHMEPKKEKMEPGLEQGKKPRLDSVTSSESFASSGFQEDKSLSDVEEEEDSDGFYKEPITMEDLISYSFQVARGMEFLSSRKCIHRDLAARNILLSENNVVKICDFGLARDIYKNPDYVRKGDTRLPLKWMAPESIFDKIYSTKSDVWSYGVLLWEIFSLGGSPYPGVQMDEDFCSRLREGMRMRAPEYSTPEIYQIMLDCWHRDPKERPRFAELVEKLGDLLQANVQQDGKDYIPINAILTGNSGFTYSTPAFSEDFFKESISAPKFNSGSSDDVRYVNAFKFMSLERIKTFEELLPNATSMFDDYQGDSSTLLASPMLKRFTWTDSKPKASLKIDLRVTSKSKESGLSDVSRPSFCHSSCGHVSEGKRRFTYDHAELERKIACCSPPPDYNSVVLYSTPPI

Sequence of Mitogen-activated protein kinase kinase kinase kinase 2 (Homo sapiens) (Q12851 whole entry, the tested form may be a part): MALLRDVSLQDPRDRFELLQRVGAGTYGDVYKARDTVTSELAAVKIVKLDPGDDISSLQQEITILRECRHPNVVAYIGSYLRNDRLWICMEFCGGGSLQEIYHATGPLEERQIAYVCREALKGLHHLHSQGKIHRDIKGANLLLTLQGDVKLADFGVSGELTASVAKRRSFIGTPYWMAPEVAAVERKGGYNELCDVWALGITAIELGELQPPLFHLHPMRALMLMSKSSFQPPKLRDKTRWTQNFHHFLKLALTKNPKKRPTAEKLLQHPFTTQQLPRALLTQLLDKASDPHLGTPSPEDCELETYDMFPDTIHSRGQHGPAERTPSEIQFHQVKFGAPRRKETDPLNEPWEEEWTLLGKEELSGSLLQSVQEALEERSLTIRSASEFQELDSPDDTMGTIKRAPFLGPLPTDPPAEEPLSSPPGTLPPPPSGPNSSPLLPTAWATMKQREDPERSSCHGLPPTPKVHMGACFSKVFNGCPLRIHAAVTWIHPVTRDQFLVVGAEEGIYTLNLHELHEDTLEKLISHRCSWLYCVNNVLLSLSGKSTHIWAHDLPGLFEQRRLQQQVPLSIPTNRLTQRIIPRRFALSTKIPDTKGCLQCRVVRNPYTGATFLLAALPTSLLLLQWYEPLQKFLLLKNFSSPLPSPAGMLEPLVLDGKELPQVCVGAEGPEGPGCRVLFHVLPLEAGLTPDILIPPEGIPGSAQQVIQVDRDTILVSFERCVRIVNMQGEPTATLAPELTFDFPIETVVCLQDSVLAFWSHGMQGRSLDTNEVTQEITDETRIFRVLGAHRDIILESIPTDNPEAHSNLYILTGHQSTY
Sequence of Leucine-rich repeat serine/threonine-protein kinase 2 (Homo sapiens) (Q5S007 whole entry, the tested form may be a part): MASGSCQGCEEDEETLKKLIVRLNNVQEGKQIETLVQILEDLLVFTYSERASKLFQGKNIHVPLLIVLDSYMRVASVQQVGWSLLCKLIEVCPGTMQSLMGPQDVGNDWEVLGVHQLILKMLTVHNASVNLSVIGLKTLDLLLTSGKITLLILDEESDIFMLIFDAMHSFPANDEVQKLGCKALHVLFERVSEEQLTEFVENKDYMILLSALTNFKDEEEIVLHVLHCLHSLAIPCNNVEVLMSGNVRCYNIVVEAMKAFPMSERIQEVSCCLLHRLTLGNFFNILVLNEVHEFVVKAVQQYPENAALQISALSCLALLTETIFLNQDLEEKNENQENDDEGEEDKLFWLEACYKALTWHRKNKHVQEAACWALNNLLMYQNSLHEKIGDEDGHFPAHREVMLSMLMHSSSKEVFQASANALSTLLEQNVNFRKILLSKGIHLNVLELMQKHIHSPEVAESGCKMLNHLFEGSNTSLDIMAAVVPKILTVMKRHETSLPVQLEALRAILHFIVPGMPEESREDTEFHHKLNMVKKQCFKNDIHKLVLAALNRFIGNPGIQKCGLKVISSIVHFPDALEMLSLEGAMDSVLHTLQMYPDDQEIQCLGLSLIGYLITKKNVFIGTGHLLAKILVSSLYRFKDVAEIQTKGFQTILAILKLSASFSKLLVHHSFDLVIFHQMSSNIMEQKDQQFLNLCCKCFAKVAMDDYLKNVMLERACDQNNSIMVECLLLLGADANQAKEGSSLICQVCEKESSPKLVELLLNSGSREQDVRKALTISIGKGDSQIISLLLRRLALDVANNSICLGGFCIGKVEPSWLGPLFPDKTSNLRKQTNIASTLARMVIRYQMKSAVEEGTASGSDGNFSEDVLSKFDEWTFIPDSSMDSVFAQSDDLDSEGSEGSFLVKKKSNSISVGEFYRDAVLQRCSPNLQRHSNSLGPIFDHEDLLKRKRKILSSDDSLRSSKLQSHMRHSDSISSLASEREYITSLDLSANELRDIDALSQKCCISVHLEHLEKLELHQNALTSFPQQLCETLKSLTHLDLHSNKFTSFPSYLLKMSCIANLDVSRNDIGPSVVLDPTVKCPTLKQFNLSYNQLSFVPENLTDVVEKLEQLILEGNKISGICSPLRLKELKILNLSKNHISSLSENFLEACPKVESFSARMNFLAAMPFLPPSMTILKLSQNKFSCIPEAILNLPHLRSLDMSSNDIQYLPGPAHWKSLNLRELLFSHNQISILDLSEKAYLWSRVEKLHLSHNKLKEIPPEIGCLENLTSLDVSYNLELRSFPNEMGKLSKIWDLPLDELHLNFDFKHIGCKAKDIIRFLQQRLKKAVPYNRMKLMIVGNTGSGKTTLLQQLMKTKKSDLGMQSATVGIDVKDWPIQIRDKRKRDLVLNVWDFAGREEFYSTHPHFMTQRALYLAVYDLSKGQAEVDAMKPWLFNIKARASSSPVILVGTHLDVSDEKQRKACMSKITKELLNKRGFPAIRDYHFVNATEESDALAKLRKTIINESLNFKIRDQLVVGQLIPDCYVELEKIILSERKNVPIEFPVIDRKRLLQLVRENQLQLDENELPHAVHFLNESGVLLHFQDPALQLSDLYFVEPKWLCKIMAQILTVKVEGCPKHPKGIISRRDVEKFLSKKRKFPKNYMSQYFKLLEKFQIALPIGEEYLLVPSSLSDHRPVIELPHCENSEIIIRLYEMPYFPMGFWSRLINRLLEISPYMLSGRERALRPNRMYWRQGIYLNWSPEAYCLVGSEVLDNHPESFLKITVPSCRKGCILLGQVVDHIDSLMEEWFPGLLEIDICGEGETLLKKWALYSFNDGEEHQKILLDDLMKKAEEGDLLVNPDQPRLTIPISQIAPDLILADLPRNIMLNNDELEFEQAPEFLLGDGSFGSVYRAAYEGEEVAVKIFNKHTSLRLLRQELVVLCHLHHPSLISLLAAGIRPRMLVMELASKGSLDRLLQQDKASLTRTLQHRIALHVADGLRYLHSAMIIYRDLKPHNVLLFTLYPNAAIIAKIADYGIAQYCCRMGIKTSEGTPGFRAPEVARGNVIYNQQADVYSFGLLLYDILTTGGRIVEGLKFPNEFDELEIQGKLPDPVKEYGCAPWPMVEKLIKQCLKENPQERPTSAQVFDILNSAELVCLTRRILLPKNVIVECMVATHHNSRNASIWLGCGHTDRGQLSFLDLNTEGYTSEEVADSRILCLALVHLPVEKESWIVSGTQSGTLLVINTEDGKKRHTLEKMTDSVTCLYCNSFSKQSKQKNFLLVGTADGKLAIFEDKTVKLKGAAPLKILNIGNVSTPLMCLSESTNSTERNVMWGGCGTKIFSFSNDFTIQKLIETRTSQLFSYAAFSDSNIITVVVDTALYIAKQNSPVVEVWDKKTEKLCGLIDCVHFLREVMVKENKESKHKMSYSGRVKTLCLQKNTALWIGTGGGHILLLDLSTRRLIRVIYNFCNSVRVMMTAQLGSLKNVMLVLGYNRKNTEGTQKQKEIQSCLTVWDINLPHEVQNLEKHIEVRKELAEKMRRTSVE
Sequence of Leucine-rich repeat serine/threonine-protein kinase 2 (Homo sapiens), Q5S007 [A2016T] (Q5S007 whole entry A2016T): as the sequence (Q5S007 whole entry, the tested form may be a part) above, with A2016T counted along it
Sequence of Dual specificity mitogen-activated protein kinase kinase 1 (Homo sapiens) (Q02750 whole entry, the tested form may be a part): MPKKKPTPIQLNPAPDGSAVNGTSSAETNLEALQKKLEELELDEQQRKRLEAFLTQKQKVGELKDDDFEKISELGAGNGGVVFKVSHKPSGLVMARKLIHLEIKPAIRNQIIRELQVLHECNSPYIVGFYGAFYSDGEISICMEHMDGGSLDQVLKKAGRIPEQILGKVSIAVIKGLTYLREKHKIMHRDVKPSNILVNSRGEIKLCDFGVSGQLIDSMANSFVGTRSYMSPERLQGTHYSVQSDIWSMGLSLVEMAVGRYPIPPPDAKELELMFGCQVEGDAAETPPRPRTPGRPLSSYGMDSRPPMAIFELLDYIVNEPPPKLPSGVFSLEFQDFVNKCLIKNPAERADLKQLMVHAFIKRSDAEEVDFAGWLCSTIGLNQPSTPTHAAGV

**Q.** `CCOc1cc(C(=O)N2CCC(N3CCN(C)CC3)CC2)ccc1Nc1ncc2c(n1)N(C1CCCC1)c1ccccc1C(=O)N2C` was tested. Which inhibition [1] did it give?
**A.** inactive

**Q.** What about the inhibition [2] of the same compound?
**A.** inactive

**Q.** What does the source list for `COc1cc(N2CCC(N3CCN(C)CC3)CC2)ccc1Nc1ncc2c(n1)N(C)c1ccccc1C(=O)N2C`?
**A.** residual activity [3]: 90%; residual activity [4]: 32%; inhibition [5]: 100%; inhibition [6]: 10%; inhibition [7]: 100%; inhibition [8]: 17%; inhibition [9]: 100%; residual activity [10]: 84%; inhibition [11]: 100%; inhibition [12]: 100%; inhibition [13]: 100%; inhibition [14]: 97%; inhibition [15]: 74%; inhibition [16]: 100%; residual activity [17]: 67%; inhibition [18]: 20%; inhibition [19]: 100%; inhibition [20]: 90%; inhibition [21]: 95%; inhibition [22]: 100%; inhibition [23]: 100%; inhibition [24]: 100%; inhibition [25]: 85%; inhibition [26]: 100%; inhibition [27]: 100%; inhibition [28]: 100%

Reference: ChEMBL document CHEMBL5678810
